What was measured:
Syrian golden hamster [1] = experiment: Antidyslipidemic activity in high fructose and high-fat diet fed dyslipidemic Syrian golden hamster model assessed as reduction in cholesterol level at 25 mg/kg/day for 7 days; type: functional, Mesocricetus auratus; set-up: scale not given: the % may be the effect or the level left
[2] = Oral bioavailability in Sprague-Dawley rat at 25 mg/kg by LC-MS/MS method; type: ADME, organism-based; conditions: in vivo
How it was run: (§1)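 Male Sprague−Dawley rats given a single 25 mg/kg oral dose (aqueous 0.5% methyl cellulose suspension for one compound). Blood drawn from 0.08 to 48 h. LC-MS/MS, linear range 0.78−400 ng/mL.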

Syrian golden hamster [3] = experiment: Antidyslipidemic activity in high fructose and high-fat diet fed dyslipidemic Syrian golden hamster model assessed as increase in HDL-cholesterol level at 25 mg/kg/day for 7 days; type: functional, Mesocricetus auratus
Syrian golden hamster [4] = experiment: Antidyslipidemic activity in high fructose and high-fat diet fed dyslipidemic Syrian golden hamster model assessed as increase in HDL-cholesterol level at 30 mg/kg/day, po for 7 day, po; type: functional, Mesocricetus auratus
How it was run: (§2)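 Syrian golden hamsters fed high-fructose high-fat diet; oral dosing in 1% gum acacia at 10, 30, 100 mg/kg (or 25 mg/kg) for 7 days, sham control given vehicle; plasma TG, cholesterol, LDL-C, HDL-C, glycerol and NEFA (kits), lipoprotein lipase activity and body weight; % change versus HFD control, six hamsters per group.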

Syrian golden hamster [5] = experiment: Antidyslipidemic activity in high fructose and high-fat diet fed dyslipidemic Syrian golden hamster model assessed as reduction in LDL-cholesterol level at 10 mg/kg/day, po for 7 day, po; type: functional, Mesocricetus auratus; set-up: scale not given: the % may be the effect or the level left; how it was run: as §2
[6] = Plasma clearance in Sprague-Dawley rat at 2.5 mg/kg, iv by LC-MS/MS method; type: ADME, organism-based; set-up: dose 2.5 mg/kg, route intravenous
How it was run: (§3)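 Male Sprague−Dawley rats given a single 2.5 mg/kg iv dose; one formulation was DMF/PG/water (2:4:4), 0.2 μ filtered. Blood drawn from 0.08 to 48 h. Plasma assayed by LC-MS/MS with linear range 0.78−400 ng/mL.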

[7] = Mean residence time in Sprague-Dawley rat at 25 mg/kg, po by LC-MS/MS method; type: ADME, organism-based; set-up: dose 25 mg/kg, route oral; conditions: in vivo; how it was run: as §1
Syrian golden hamster [8] = experiment: Antidyslipidemic activity in high fructose and high-fat diet fed dyslipidemic Syrian golden hamster model assessed as increase in lipoprotein lipase level at 30 mg/kg/day, po for 7 day, po; type: functional, Mesocricetus auratus; how it was run: as §2
Rattus norvegicus [9] = experiment: AUC in Sprague-Dawley rat at 25 mg/kg, po by LC-MS/MS method; conditions: in vivo
Mus musculus [10] = experiment: Antidiabetic activity in diabetic C57BL/KsJ db/db mouse model assessed as reduction in postprandial glucose level in hyperglycemia at 10 mg/kg, po measured 2 hrs post dose; type: functional; set-up: scale not given: the % may be the effect or the level left
How it was run: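 db/db mice (C57BL/KsJ, 12−18 weeks, 40−50 g; selected by glucose 200−350 mg/dL) dosed orally daily for 10 consecutive days at 1, 3, 10, 25 or 50 mg/kg; postprandial blood glucose profile recorded on day 6 with food access interrupted; mean % change versus vehicle in 5 animals per group; Student t test.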

Mus musculus [11] = experiment: Antidiabetic activity in diabetic C57BL/KsJ db/db mouse model assessed as reduction in postprandial glucose level in hyperglycemia at 50 mg/kg, po measured 2 hrs post dose; set-up: scale not given: the % may be the effect or the level left
[12] = Mean residence time in Sprague-Dawley rat at 2.5 mg/kg, iv by LC-MS/MS method; type: ADME, organism-based; set-up: dose 2.5 mg/kg, route intravenous; conditions: in vivo; how it was run: as §3
Syrian golden hamster [13] = experiment: Reduction in body weight in high fructose and high-fat diet fed dyslipidemic Syrian golden hamster model at 10 mg/kg/day, po for 7 days; type: functional, Mesocricetus auratus; set-up: scale not given: the % may be the effect or the level left
How it was run: (§4)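 HFD-fed Syrian golden hamsters, six per group, fed a high-fructose diet. Oral dosing in 1% gum acacia for 7 days. Sham group received vehicle. Plasma TG was measured and body weight tracked. Results given as % change versus HFD control.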

Syrian golden hamster [14] = experiment: Antidyslipidemic activity in high fructose and high-fat diet fed dyslipidemic Syrian golden hamster model assessed as reduction in triglyceride level at 30 mg/kg/day, po for 7 day, po; type: functional, Mesocricetus auratus; set-up: scale not given: the % may be the effect or the level left; how it was run: as §4
Mus musculus [15] = experiment: Antidyslipidemic activity in diabetic C57BL/KsJ db/db mouse model assessed as reduction in plasma cholesterol level at 25 mg/kg, po qd for 10 days; type: functional; set-up: scale not given: the % may be the effect or the level left
How it was run: (§5)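 db/db mice (blood glucose 200−350, TG 170−250, cholesterol 170−250, HDL-C 32−40 mg/dL) dosed orally at 25 mg/kg daily for 10 days; retro-orbital blood taken on day 11 for plasma TG, cholesterol and HDL-C (and HDL-C/CHOL ratio); mean % change versus vehicle control, 5 mice per group; Student t test.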

Syrian golden hamster [16] = experiment: Antidyslipidemic activity in high fructose and high-fat diet fed dyslipidemic Syrian golden hamster model assessed as increase in lipoprotein lipase level at 100 mg/kg/day, po for 7 days; type: functional, Mesocricetus auratus; how it was run: as §2
Syrian golden hamster [17] = experiment: Antidyslipidemic activity in high fructose and high-fat diet fed dyslipidemic Syrian golden hamster model assessed as reduction in glycerol level at 30 mg/kg/day, po for 7 day, po; type: functional, Mesocricetus auratus; set-up: scale not given: the % may be the effect or the level left; how it was run: as §2
Syrian golden hamster [18] = experiment: Antidyslipidemic activity in high fructose and high-fat diet fed dyslipidemic Syrian golden hamster model assessed as reduction in cholesterol level at 10 to 100 mg/kg/day for 7 days; type: functional, organism-based; conditions: Mesocricetus auratus; how it was run: as §2
Syrian golden hamster [19] = experiment: Antidyslipidemic activity in high fructose and high-fat diet fed dyslipidemic Syrian golden hamster model assessed as reduction in body weight at 25 mg/kg/day for 7 days; type: functional, Mesocricetus auratus; set-up: scale not given: the % may be the effect or the level left; how it was run: as §2
Mus musculus [20] = experiment: Antidyslipidemic activity in diabetic C57BL/KsJ db/db mouse model assessed as reduction in plasma triglyceride level at 25 mg/kg, po qd for 10 days; type: functional; set-up: scale not given: the % may be the effect or the level left; how it was run: as §5
Syrian golden hamster [21] = experiment: Antidyslipidemic activity in high fructose and high-fat diet fed dyslipidemic Syrian golden hamster model assessed as reduction in triglyceride level at 10 to 100 mg/kg/day for 7 days; type: functional, organism-based; conditions: Mesocricetus auratus; how it was run: as §2
Syrian golden hamster [22] = experiment: Antidyslipidemic activity in high fructose and high-fat diet fed dyslipidemic Syrian golden hamster model assessed as reduction in LDL-cholesterol level at 25 mg/kg/day for 7 days; type: functional, Mesocricetus auratus; set-up: scale not given: the % may be the effect or the level left; how it was run: as §2
Rattus norvegicus [23] = experiment: AUC in Sprague-Dawley rat at 2.5 mg/kg, iv by LC-MS/MS method; conditions: in vivo
Mus musculus [24] = experiment: Antidyslipidemic activity in diabetic C57BL/KsJ db/db mouse model assessed as increase in plasma HDL-cholesterol level at 25 mg/kg, po qd for 10 days; type: functional; how it was run: as §5
Mus musculus [25] = experiment: Antihyperglycemic activity in diabetic C57BL/KsJ db/db mouse model assessed as improvement in glucose tolerance in hyperglycemia at 25 mg/kg, po qd for 10 days; type: functional
How it was run: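 Male/female C57BL/KsJ db/db mice, 12−18 weeks, 40−50 g, selected for glucose 200−350 mg/dL. Oral dosing daily for 10 days. OGTT on day 10 after an overnight fast: compound at −30 min, then 3 g/kg oral glucose at 0 min. Glucose read at 30, 60, 90 and 120 min. AUC taken versus vehicle, 5 mice per group.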

Syrian golden hamster [26] = experiment: Antidyslipidemic activity in high fructose and high-fat diet fed dyslipidemic Syrian golden hamster model assessed as reduction in glycerol level at 10 mg/kg/day, po for 7 day, po; type: functional, Mesocricetus auratus; set-up: scale not given: the % may be the effect or the level left; how it was run: as §2
Syrian golden hamster [27] = experiment: Antidyslipidemic activity in high fructose and high-fat diet fed dyslipidemic Syrian golden hamster model assessed as reduction in NEFA level at 10 mg/kg/day, po for 7 day, po; type: functional, Mesocricetus auratus; set-up: scale not given: the % may be the effect or the level left; how it was run: as §2
Syrian golden hamster [28] = experiment: Antidyslipidemic activity in high fructose and high-fat diet fed dyslipidemic Syrian golden hamster model assessed as reduction in triglyceride level at 25 mg/kg/day for 7 days; type: functional, Mesocricetus auratus; set-up: scale not given: the % may be the effect or the level left; how it was run: as §4

`CC(C)(C)NC[C@H](O)COc1ccc2c(=O)cc(-c3cc(OCc4ccccc4)cc(OCc4ccccc4)c3)oc2c1` showed an Activity (Syrian golden hamster [1]) of 24.4%, a bioavailability [2] of 27% and an Activity (Syrian golden hamster [3]) of 20.5%. The Activity (Syrian golden hamster [4]) was 21%, the Activity (Syrian golden hamster [5]) was 21.1% and the clearance [6] was 62 mL/min/kg. It also gave an MRT [7] of 30.3 h, an Activity (Syrian golden hamster [8]) of 31.2% and an AUC (Rattus norvegicus [9]) of 1798.22 ng·h/mL. For the same compound, the Activity (Mus musculus [10]) was 28.8%, the Activity (Mus musculus [11]) was 39.1% and the MRT [12] was 13.5 h. The Activity (Syrian golden hamster [13]) was 7.38%, the Activity (Syrian golden hamster [14]) was 39.8% and the Activity (Mus musculus [15]) was 30.7%. For the same compound, the Activity (Syrian golden hamster [16]) was 69.7%, the Activity (Syrian golden hamster [17]) was 25.7% and the Activity (Syrian golden hamster [18]) was “Dose-dependent effect”. For the same compound, the Activity (Syrian golden hamster [19]) was 14.3%, the Activity (Mus musculus [20]) was 27.4% and the Activity (Syrian golden hamster [21]) was “Dose-dependent effect”. The Activity (Syrian golden hamster [22]) was 30.1%, the AUC (Rattus norvegicus [23]) was 666 ng·h/mL and the Activity (Mus musculus [24]) was 33.2%. It also gave an Activity (Mus musculus [25]) of 38.8%, an Activity (Syrian golden hamster [26]) of 14.4% and an Activity (Syrian golden hamster [27]) of 13.1%. The Activity (Syrian golden hamster [28]) was 34.7%.
